Measurements as given in ChEMBL document CHEMBL5724801, “EUbOPEN Chemogenomics Library - Multiplex” (2024).
Several values for one entry are separate records, joined by “and”; a condition that tells them apart may be missing. Equal entries are not always repeated.

Tested on: U2OS
Experiment: Multiplex assay against U2OS
Assay type: toxicity, cell-based
Conditions: human
Outline: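 Imaging took place on a CQ1 microscope at 37°C and 5% CO2 once compound had been added to live cells stained at seeding with Hoechst33342, BioTracker Green Microtubule Cytoskeleton Dye, MitoTracker Red and Annexin V Alexa Fluor 680. CellPathfinder machine-learning gating classed cells as Hoechst high-intensity objects or normal cells, classed normal cells as having healthy, pyknosed or fragmented nuclei, and classed pyknosed cells as mitotic or apoptotic. Tubulin, mitochondrial-mass and membrane-permeability phenotypes are per cents of the healthy-nucleus cells.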

[1] = 12 h, 1 µM, compound concentration 1 uM
[2] = 12 h, 10 µM, compound concentration 10 uM
[3] = 24 h, 1 µM, compound concentration 1 uM
[4] = 24 h, 10 µM, compound concentration 10 uM
[5] = 48 h, 1 µM, compound concentration 1 uM
[6] = 48 h, 10 µM, compound concentration 10 uM

For `CN1CCC(C(=O)c2cccc(NC(=O)c3c(F)cc(F)cc3F)n2)CC1`, the “Population Apoptotic (%)” value [1] was 90% and 57%, the “Population Fragmented Nuclei (%)” value [1] was 20% and the “Population Healthy Nuclei (%)” value [1] was 70% and 71%. For the same compound, the “Population Hoechst High Intensity Objects (%)” value [1] was 2% and 1%, the “Population Membrane Permeable-Phenotype (%)” value [1] was 8% and 9% and the “Population Mitochondria Different-Phenotype (%)” value [1] was 3% and 11%. For the same compound, the “Population Normal (%)” value [1] was 97% and 98%, the “Population Pyknosed Nuclei (%)” value [1] was 9% and 7% and the “Population Tubulin-Different-Phenotype (%)” value [1] was 5% and 6%. For the same compound, the “Total Cell Count” value [1] was 218 and 89, the “Population Apoptotic (%)” value [2] was 65% and 64% and the “Population Fragmented Nuclei (%)” value [2] was 27% and 14%. For the same compound, the “Population Healthy Nuclei (%)” value [2] was 63% and 68%, the “Population Hoechst High Intensity Objects (%)” value [2] was 1% and the “Population Membrane Permeable-Phenotype (%)” value [2] was 14% and 15%. For the same compound, the “Population Mitochondria Different-Phenotype (%)” value [2] was 13% and 18%, the “Population Mitotic Cells (%)” value [2] was 34% and 35% and the “Population Normal (%)” value [2] was 98%. The “Population Pyknosed Nuclei (%)” value [2] was 9% and 16%, the “Population Tubulin-Different-Phenotype (%)” value [2] was 12% and 15% and the “Total Cell Count” value [2] was 270 and 103. The “Population Apoptotic (%)” value [3] was 85% and 72%, the “Population Fragmented Nuclei (%)” value [3] was 22% and 18% and the “Population Healthy Nuclei (%)” value [3] was 67% and 71%. The “Population Hoechst High Intensity Objects (%)” value [3] was 2% and 0%, the “Population Membrane Permeable-Phenotype (%)” value [3] was 4% and 6% and the “Population Mitochondria Different-Phenotype (%)” value [3] was 3% and 10%. For the same compound, the “Population Mitotic Cells (%)” value [3] was 14% and 27%, the “Population Normal (%)” value [3] was 97% and 99% and the “Population Pyknosed Nuclei (%)” value [3] was 9%. For the same compound, the “Population Tubulin-Different-Phenotype (%)” value [3] was 3% and 0%, the “Total Cell Count” value [3] was 284 and 113 and the “Population Apoptotic (%)” value [4] was 82% and 66%. For the same compound, the “Population Fragmented Nuclei (%)” value [4] was 21% and 15%, the “Population Healthy Nuclei (%)” value [4] was 68% and the “Population Hoechst High Intensity Objects (%)” value [4] was 2% and 5%. The “Population Membrane Permeable-Phenotype (%)” value [4] was 8% and 10%, the “Population Mitochondria Different-Phenotype (%)” value [4] was 9% and 15% and the “Population Mitotic Cells (%)” value [4] was 17% and 33%. For the same compound, the “Population Normal (%)” value [4] was 97% and 94%, the “Population Pyknosed Nuclei (%)” value [4] was 9% and 15% and the “Population Tubulin-Different-Phenotype (%)” value [4] was 5% and 10%. The “Total Cell Count” value [4] was 298 and 126, the “Population Apoptotic (%)” value [5] was 100% and 89% and the “Population Fragmented Nuclei (%)” value [5] was 17% and 29%. The “Population Healthy Nuclei (%)” value [5] was 70% and 57%, the “Population Hoechst High Intensity Objects (%)” value [5] was 2% and 5% and the “Population Membrane Permeable-Phenotype (%)” value [5] was 4% and 12%. The “Population Mitochondria Different-Phenotype (%)” value [5] was 1% and 8%, the “Population Mitotic Cells (%)” value [5] was 0% and 10% and the “Population Normal (%)” value [5] was 97% and 94%. For the same compound, the “Population Pyknosed Nuclei (%)” value [5] was 11% and 13%, the “Population Tubulin-Different-Phenotype (%)” value [5] was 2% and 4% and the “Total Cell Count” value [5] was 394 and 149. The “Population Apoptotic (%)” value [6] was 85%, the “Population Fragmented Nuclei (%)” value [6] was 18% and 15% and the “Population Healthy Nuclei (%)” value [6] was 69%. The “Population Hoechst High Intensity Objects (%)” value [6] was 3%, the “Population Membrane Permeable-Phenotype (%)” value [6] was 8% and 16% and the “Population Mitochondria Different-Phenotype (%)” value [6] was 3% and 10%. The “Population Mitotic Cells (%)” value [6] was 14%, the “Population Normal (%)” value [6] was 96% and the “Population Pyknosed Nuclei (%)” value [6] was 12% and 14%. The “Population Tubulin-Different-Phenotype (%)” value [6] was 3% and 8% and the “Total Cell Count” value [6] was 398 and 189.

With `CCc1nn2c(C)cc(C)nc2c1Cc1ccc(-c2nnc(C3CCNCC3)o2)cc1` the “Population Apoptotic (%)” value [1] was 42% and 85%, the “Population Healthy Nuclei (%)” value [1] was 60% and 84% and the “Population Hoechst High Intensity Objects (%)” value [1] was 3% and 2%. For the same compound, the “Population Membrane Permeable-Phenotype (%)” value [1] was 12% and 14%, the “Population Mitochondria Different-Phenotype (%)” value [1] was 10% and 17% and the “Population Normal (%)” value [1] was 96% and 97%. The “Population Pyknosed Nuclei (%)” value [1] was 10% and 6%, the “Population Tubulin-Different-Phenotype (%)” value [1] was 11% and 4% and the “Total Cell Count” value [1] was 251 and 110. For the same compound, the “Population Apoptotic (%)” value [2] was 68% and 77%, the “Population Fragmented Nuclei (%)” value [2] was 24% and 8% and the “Population Healthy Nuclei (%)” value [2] was 55% and 76%. For the same compound, the “Population Hoechst High Intensity Objects (%)” value [2] was 5% and 2%, the “Population Membrane Permeable-Phenotype (%)” value [2] was 26% and 30% and the “Population Mitochondria Different-Phenotype (%)” value [2] was 43% and 62%. For the same compound, the “Population Mitotic Cells (%)” value [2] was 31% and 22%, the “Population Normal (%)” value [2] was 94% and 97% and the “Population Pyknosed Nuclei (%)” value [2] was 20% and 14%. For the same compound, the “Population Tubulin-Different-Phenotype (%)” value [2] was 28% and 44%, the “Total Cell Count” value [2] was 214 and 129 and the “Population Apoptotic (%)” value [3] was 80% and 87%. For the same compound, the “Population Fragmented Nuclei (%)” value [3] was 26% and 13%, the “Population Healthy Nuclei (%)” value [3] was 63% and 80% and the “Population Hoechst High Intensity Objects (%)” value [3] was 2% and 3%. For the same compound, the “Population Membrane Permeable-Phenotype (%)” value [3] was 4% and 7%, the “Population Mitochondria Different-Phenotype (%)” value [3] was 6% and 12% and the “Population Mitotic Cells (%)” value [3] was 20% and 12%. For the same compound, the “Population Normal (%)” value [3] was 97% and 96%, the “Population Pyknosed Nuclei (%)” value [3] was 10% and 6% and the “Population Tubulin-Different-Phenotype (%)” value [3] was 3%. For the same compound, the “Total Cell Count” value [3] was 296 and 130, the “Population Apoptotic (%)” value [4] was 77% and 71% and the “Population Fragmented Nuclei (%)” value [4] was 24% and 15%. The “Population Healthy Nuclei (%)” value [4] was 55% and 71%, the “Population Hoechst High Intensity Objects (%)” value [4] was 3% and the “Population Membrane Permeable-Phenotype (%)” value [4] was 9% and 16%. For the same compound, the “Population Mitochondria Different-Phenotype (%)” value [4] was 40% and 61%, the “Population Mitotic Cells (%)” value [4] was 22% and 28% and the “Population Normal (%)” value [4] was 96%. For the same compound, the “Population Pyknosed Nuclei (%)” value [4] was 19% and 13%, the “Total Cell Count” value [4] was 236 and 163 and the “Population Apoptotic (%)” value [5] was 90% and 85%. The “Population Fragmented Nuclei (%)” value [5] was 17% and 12%, the “Population Healthy Nuclei (%)” value [5] was 71% and 72% and the “Population Hoechst High Intensity Objects (%)” value [5] was 2%. The “Population Membrane Permeable-Phenotype (%)” value [5] was 6% and 7%, the “Population Mitochondria Different-Phenotype (%)” value [5] was 2% and 6% and the “Population Mitotic Cells (%)” value [5] was 10% and 14%. The “Population Normal (%)” value [5] was 97%, the “Population Pyknosed Nuclei (%)” value [5] was 10% and 14% and the “Population Tubulin-Different-Phenotype (%)” value [5] was 4%. The “Total Cell Count” value [5] was 376 and 187, the “Population Apoptotic (%)” value [6] was 82% and 75% and the “Population Fragmented Nuclei (%)” value [6] was 24% and 12%. The “Population Healthy Nuclei (%)” value [6] was 55% and 71%, the “Population Hoechst High Intensity Objects (%)” value [6] was 2% and the “Population Membrane Permeable-Phenotype (%)” value [6] was 10% and 22%. The “Population Mitochondria Different-Phenotype (%)” value [6] was 29% and 31%, the “Population Mitotic Cells (%)” value [6] was 17% and 24% and the “Population Normal (%)” value [6] was 97%. For the same compound, the “Population Pyknosed Nuclei (%)” value [6] was 19% and 15% and the “Total Cell Count” value [6] was 290 and 219.

For `CSc1ccccc1N1CCN(CCCCCC(=O)NC2CCCc3ccccc32)CC1.Cl` (configuration not stated), the “Population Apoptotic (%)” value [1] was 62% and 36%, the “Population Fragmented Nuclei (%)” value [1] was 22% and 24% and the “Population Healthy Nuclei (%)” value [1] was 61% and 63%. For the same compound, the “Population Hoechst High Intensity Objects (%)” value [1] was 9% and 3%, the “Population Membrane Permeable-Phenotype (%)” value [1] was 73% and 51% and the “Population Mitochondria Different-Phenotype (%)” value [1] was 71% and 85%. For the same compound, the “Population Mitotic Cells (%)” value [1] was 37% and 63%, the “Population Normal (%)” value [1] was 90% and 96% and the “Population Pyknosed Nuclei (%)” value [1] was 15% and 11%. The “Population Tubulin-Different-Phenotype (%)” value [1] was 88% and 72%, the “Total Cell Count” value [1] was 222 and 101 and the “Population Apoptotic (%)” value [2] was 70% and 84%. The “Population Fragmented Nuclei (%)” value [2] was 41% and 23%, the “Population Healthy Nuclei (%)” value [2] was 39% and 55% and the “Population Hoechst High Intensity Objects (%)” value [2] was 8% and 4%. For the same compound, the “Population Membrane Permeable-Phenotype (%)” value [2] was 67% and 60%, the “Population Mitochondria Different-Phenotype (%)” value [2] was 90% and 92% and the “Population Mitotic Cells (%)” value [2] was 29% and 16%. The “Population Normal (%)” value [2] was 91% and 95%, the “Population Pyknosed Nuclei (%)” value [2] was 18% and 21% and the “Population Tubulin-Different-Phenotype (%)” value [2] was 96% and 98%. The “Total Cell Count” value [2] was 221 and 125, the “Population Apoptotic (%)” value [3] was 54% and 58% and the “Population Fragmented Nuclei (%)” value [3] was 22% and 25%. The “Population Healthy Nuclei (%)” value [3] was 60% and 58%, the “Population Hoechst High Intensity Objects (%)” value [3] was 6% and 2% and the “Population Membrane Permeable-Phenotype (%)” value [3] was 63% and 46%. For the same compound, the “Population Mitochondria Different-Phenotype (%)” value [3] was 63% and 74%, the “Population Mitotic Cells (%)” value [3] was 45% and 41% and the “Population Normal (%)” value [3] was 94% and 97%. For the same compound, the “Population Pyknosed Nuclei (%)” value [3] was 17% and 15%, the “Population Tubulin-Different-Phenotype (%)” value [3] was 75% and 63% and the “Total Cell Count” value [3] was 250 and 111. The “Population Apoptotic (%)” value [4] was 89% and 94%, the “Population Fragmented Nuclei (%)” value [4] was 44% and 19% and the “Population Healthy Nuclei (%)” value [4] was 28% and 44%. The “Population Hoechst High Intensity Objects (%)” value [4] was 6% and 10%, the “Population Membrane Permeable-Phenotype (%)” value [4] was 79% and 90% and the “Population Mitochondria Different-Phenotype (%)” value [4] was 81% and 56%. The “Population Mitotic Cells (%)” value [4] was 10% and 5%, the “Population Normal (%)” value [4] was 93% and 89% and the “Population Pyknosed Nuclei (%)” value [4] was 26% and 37%. The “Population Tubulin-Different-Phenotype (%)” value [4] was 91% and 97%, the “Total Cell Count” value [4] was 219 and 112 and the “Population Apoptotic (%)” value [5] was 64% and 95%. For the same compound, the “Population Fragmented Nuclei (%)” value [5] was 25% and 28%, the “Population Healthy Nuclei (%)” value [5] was 53% and 52% and the “Population Hoechst High Intensity Objects (%)” value [5] was 8% and 5%. The “Population Membrane Permeable-Phenotype (%)” value [5] was 42% and 41%, the “Population Mitochondria Different-Phenotype (%)” value [5] was 56% and 63% and the “Population Normal (%)” value [5] was 91% and 94%. The “Population Pyknosed Nuclei (%)” value [5] was 21% and 18%, the “Population Tubulin-Different-Phenotype (%)” value [5] was 50% and 44% and the “Total Cell Count” value [5] was 272 and 137. For the same compound, the “Population Apoptotic (%)” value [6] was 98% and 100%, the “Population Fragmented Nuclei (%)” value [6] was 43% and 25% and the “Population Healthy Nuclei (%)” value [6] was 18% and 20%. For the same compound, the “Population Hoechst High Intensity Objects (%)” value [6] was 15% and 11%, the “Population Membrane Permeable-Phenotype (%)” value [6] was 77% and 85% and the “Population Mitochondria Different-Phenotype (%)” value [6] was 33% and 45%. The “Population Mitotic Cells (%)” value [6] was 1% and 0%, the “Population Normal (%)” value [6] was 84% and 88% and the “Population Pyknosed Nuclei (%)” value [6] was 38% and 54%. For the same compound, the “Population Tubulin-Different-Phenotype (%)” value [6] was 75% and 95% and the “Total Cell Count” value [6] was 232 and 109.
